Experimental data from ChEMBL document CHEMBL1124805 (J Med Chem, 1990).

Columns and labels:
Dopamine receptor = Dopamine receptor (Bos taurus, UniProt Q95136+P20288); assay: Agonistic activity against calf striatal Dopamine receptor using [3H]- ADTN radioligand; type: functional
How it was run: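 Calf striatal membranes incubated with the dopamine agonist radioligand (±)-[3H]ADTN at 0.5 nM for 60 min at 25 °C.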

[1] = target: Dopamine receptors; D1 & D2 (Rattus norvegicus) (UniProt P18901+P61169); assay: Ratio of binding affinity of D2 to binding affinity of D1; type: protein assay
D(1A) dopamine receptor = D(1A) dopamine receptor (Rattus norvegicus, UniProt P18901); assay: Binding affinity at rat striatal Dopamine receptor D1 using [3H]- SCH-23390 radioligand
D(2) dopamine receptor = D(2) dopamine receptor (Rattus norvegicus, UniProt P61169); assay: Binding affinity at rat striatal Dopamine receptor D2 using [3H]- piperone radioligand
D(2) dopamine receptor, sequence (P61169 whole entry): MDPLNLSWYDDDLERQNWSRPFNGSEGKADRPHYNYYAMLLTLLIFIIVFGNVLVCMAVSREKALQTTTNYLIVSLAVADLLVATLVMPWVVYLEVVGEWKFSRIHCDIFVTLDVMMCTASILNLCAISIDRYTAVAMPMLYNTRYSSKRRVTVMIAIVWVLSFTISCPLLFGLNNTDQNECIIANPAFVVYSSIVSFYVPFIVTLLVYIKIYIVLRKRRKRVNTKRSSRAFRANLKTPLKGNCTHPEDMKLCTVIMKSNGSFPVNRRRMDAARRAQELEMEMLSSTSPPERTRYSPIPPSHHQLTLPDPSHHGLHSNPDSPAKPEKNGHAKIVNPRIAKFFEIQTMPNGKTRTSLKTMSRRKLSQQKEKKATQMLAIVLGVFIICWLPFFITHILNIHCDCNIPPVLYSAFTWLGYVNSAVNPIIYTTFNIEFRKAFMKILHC

D(1A) dopamine receptor, sequence (P18901 whole entry): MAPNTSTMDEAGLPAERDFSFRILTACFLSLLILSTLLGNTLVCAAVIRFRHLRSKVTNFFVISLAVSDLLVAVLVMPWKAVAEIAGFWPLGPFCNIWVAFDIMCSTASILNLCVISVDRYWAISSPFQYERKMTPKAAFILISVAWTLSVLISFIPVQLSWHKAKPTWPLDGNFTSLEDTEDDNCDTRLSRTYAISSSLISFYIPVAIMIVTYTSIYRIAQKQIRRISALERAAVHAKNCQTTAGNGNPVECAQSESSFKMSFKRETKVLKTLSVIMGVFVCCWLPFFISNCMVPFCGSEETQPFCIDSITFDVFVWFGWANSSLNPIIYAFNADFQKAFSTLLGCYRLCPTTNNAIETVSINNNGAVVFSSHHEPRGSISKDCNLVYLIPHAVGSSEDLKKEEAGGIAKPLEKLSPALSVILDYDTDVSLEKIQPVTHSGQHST

| SMILES | Ki (Dopamine receptor) | Potency ratio [1] | Ki (D(1A) dopamine receptor) | Ki (D(2) dopamine receptor) |
| --- | --- | --- | --- | --- |
| CCCN1CCc2cc(OC)cc3c2[C@H]1Cc1ccc(O)c(O)c1-3 | 3.84 nM | 10500 | 1780 nM | 0.17 nM |
| CN1CCc2cc(Cl)cc3c2[C@H]1Cc1ccc(O)c(O)c1-3 | – | 3.3 | 74.5 nM | 22.3 nM |
| COc1cc2c3c(c1)-c1c(ccc(O)c1O)C[C@@H]3N(C)CC2 | 162 nM | > 300 | < 10000 nM | 34.7 nM |
| COc1cc2c3c(c1)-c1c(ccc(O)c1O)C[C@H]3N(C)CC2 | 16.4 nM | > 9000 | < 10000 nM | 1.12 nM |
| CN1CCc2cc(Br)cc3c2[C@H]1Cc1ccc(O)c(O)c1-3 | – | 6 | 106 nM | 17.7 nM |
| CCCN1CCc2cc(O)cc3c2[C@H]1Cc1ccc(O)c(O)c1-3 | 1.15 nM | 17300 | 915 nM | 0.053 nM |
